ChEMBL document CHEMBL3822425, “Isatin Derived Spirocyclic Analogues with α-Methylene-γ-butyrolactone as Anticancer Agents: A Structure-Activity Relationship Study” (J Med Chem, 2016)
The source made the active and inactive calls. The calls are words filed in the database; no cut-off is given here.

Tests used:
[1] = Cytotoxicity against human MIAPaCa2 cells assessed as cell growth inhibition after 3 days by presto blue dye based plate reader method; format: functional; conditions: MIA PaCa-2, 72 h
How it was run: (§1)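 Cells in DMEM high glucose/10% FBS (A2780 in RPMI/10% FBS), 4,000 per well, overnight, then 40 to 0.039 µM or vehicle, 24, 48, 72 h at 37°C, 5% CO2; PrestoBlue 15 min, fluorescence 560ex/590em; growth as 100×[(T−Tz)/(C−Tz)] per NCI algorithm.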

SW480 [2] = assay: Potency index, ratio of parthenolide IC50 to compound IC50 for cell growth inhibition of human SW480 cells; format: functional
A2780 [3] = assay: Potency index, ratio of ibrutinib EC50 to compound EC50 for cell growth inhibition of human A2780 cells; format: functional
HeLa [4] = assay: Potency index, ratio of parthenolide IC50 to compound IC50 for cell growth inhibition of human HeLa cells; format: functional
HeLa [5] = assay: Cytotoxicity against human HeLa cells expressing GFP assessed as cell growth inhibition after 3 days by presto blue dye based plate reader method; format: functional; conditions: 72 h; how it was run: as §1
A2780 [6] = assay: Cytotoxicity against human A2780 cells assessed as cell growth inhibition after 3 days by presto blue dye based plate reader method; format: functional; conditions: A2780, 72 h; how it was run: as §1
MIA PaCa-2 [7] = assay: Potency index, ratio of parthenolide IC50 to compound IC50 for cell growth inhibition of human MIAPaCa2 cells; format: functional
A2780 [8] = assay: Potency index, ratio of parthenolide EC50 to compound EC50 for cell growth inhibition of human A2780 cells; format: functional
SW480 [9] = assay: Cytotoxicity against human SW480 cells assessed as cell growth inhibition after 3 days by presto blue dye based plate reader method; format: functional; conditions: SW480, 72 h
MIA PaCa-2 [10] = assay: Potency index, ratio of ibrutinib IC50 to compound IC50 for cell growth inhibition of human MIAPaCa2 cells; format: functional
SW480 [11] = assay: Potency index, ratio of ibrutinib IC50 to compound IC50 for cell growth inhibition of human SW480 cells; format: functional
HeLa [12] = assay: Potency index, ratio of ibrutinib IC50 to compound IC50 for cell growth inhibition of human HeLa cells; format: functional
[13] = molecular target: T1, Inhibitor of nuclear factor kappa-B kinase subunit beta (Homo sapiens) (UniProt O14920); assay: Inhibition of IKKbeta in human MIAPaCa2 cells assessed as reduction in IkappaBalpha phosphorylation at 10 to 20 uM by Western blot analysis; format: cell-based; conditions: MIA PaCa-2
T1 sequence (whole entry): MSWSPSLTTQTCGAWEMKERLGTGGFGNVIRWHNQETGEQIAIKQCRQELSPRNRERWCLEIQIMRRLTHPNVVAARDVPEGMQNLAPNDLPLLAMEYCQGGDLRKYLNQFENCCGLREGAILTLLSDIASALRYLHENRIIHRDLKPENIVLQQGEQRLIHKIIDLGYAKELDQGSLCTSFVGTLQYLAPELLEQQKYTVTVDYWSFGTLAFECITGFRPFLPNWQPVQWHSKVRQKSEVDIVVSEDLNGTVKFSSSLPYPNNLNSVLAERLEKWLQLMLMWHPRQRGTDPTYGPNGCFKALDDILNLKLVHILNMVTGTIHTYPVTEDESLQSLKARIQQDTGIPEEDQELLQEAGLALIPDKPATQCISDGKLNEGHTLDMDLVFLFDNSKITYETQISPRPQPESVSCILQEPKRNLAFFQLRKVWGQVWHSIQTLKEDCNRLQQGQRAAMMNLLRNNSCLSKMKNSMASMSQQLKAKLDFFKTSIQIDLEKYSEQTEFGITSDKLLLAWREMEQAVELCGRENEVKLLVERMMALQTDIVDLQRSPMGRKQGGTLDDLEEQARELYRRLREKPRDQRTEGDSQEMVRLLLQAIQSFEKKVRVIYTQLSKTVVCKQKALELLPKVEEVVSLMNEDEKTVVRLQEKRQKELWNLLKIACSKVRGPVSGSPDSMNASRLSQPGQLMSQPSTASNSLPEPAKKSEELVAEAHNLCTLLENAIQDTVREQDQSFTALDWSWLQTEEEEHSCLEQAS

MDA-MB-231 [14] = assay: Cytotoxicity against human MDA-MB-231 cells assessed as cell growth inhibition after 3 days by presto blue dye based plate reader method; format: functional; how it was run: as §1
A2780 [15] = assay: Anticancer activity against human A2780 cells xenografted in nude C57B6 mouse orthotopic model of ovarian cancer assessed as tumor growth inhibition at 2.5 mg/kg administered ip 5 days a week for 4 weeks; format: functional; conditions: read-out: TGI
How it was run: (§2)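 Nude mice injected with 2 million A2780 ovarian cancer cells; treatment began day 3 (7 groups). Arms: vehicle, 1, 2.5 or 5 mg/kg given 5 days/week to day 30; cisplatin 2 or 4 mg/kg on days 5, 9, 14, 21; or 2.5 mg/kg plus 2 mg/kg cisplatin. Day 30: mice sacrificed, tumors removed and weighed.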

Mus musculus [16] = assay: Downregulation of NF-kappaB p65 in human A2780 cells xenografted in nude C57B6 mouse by immunohistochemistry method; format: functional, organism-based
How it was run: (§3)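 A2780 tumors from the day-30 nude-mouse study: H&E staining to locate tumor areas, cores punched into a tissue microarray, sections stained with rabbit anti-p65 or anti-Mcl-1 via polymer detection, scored 0-3 by percentage of positive cells (3 = ≥67% positive).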

Mus musculus [17] = assay: Downregulation of Mcl-1 in human A2780 cells xenografted in nude C57B6 mouse in presence of cisplatin by […]; format: functional, organism-based
SK-OV-3 [18] = assay: Induction of apoptosis in human SKOV3 cells assessed as caspase 3/7 activation after 24 hrs in presence of cisplatin by Caspase Glo-3/7 luminescence assay; format: functional, cell-based
How it was run: (§4)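 SKOV3 at 3,000 cells per well, overnight; compound 24 h; alamarBlue 3 h with fluorescence 560ex/590em as viability read; Caspase-Glo 3/7 reagent, shaken 30 s, 1 h room temperature, luminescence at 1000 ms integration.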

HeLa [19] = assay: Induction of apoptosis in human HeLa cells assessed as PARP cleavage after 24 to 48 hrs by Western blot analysis; format: functional, cell-based
How it was run: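 Cells collected with media and trypsinized pellet combined, lysed in RIPA buffer (pH 8.0), 4-20% SDS-PAGE, Western blot with anti-PARP to detect cleavage; HeLa timepoint 48 h.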

SK-OV-3 [20] = assay: Induction of apoptosis in human SKOV3 cells assessed as caspase 3/7 activation after 24 hrs in absence of cisplatin by Caspase Glo-3/7 luminescence assay; format: functional, cell-based; how it was run: as §4
A2780 [21] = assay: Potentiation of cisplatin-induced growth inhibition of human A2780 cells assessed as combination index at 1 to 10 uM after 3 days; format: functional
How it was run: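 Combination index values derived from median effect plots and dose-effect curves of combined treatments.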

A2780 [22] = assay: Anticancer activity against human A2780 cells xenografted in nude C57B6 mouse orthotopic model of ovarian cancer assessed as tumor growth inhibition at 5 mg/kg administered ip 5 days a week for 4 weeks; format: functional; conditions: read-out: TGI; how it was run: as §2
Mus musculus [23] = assay: Downregulation of NF-kappaB p65 in human A2780 cells xenografted in nude C57B6 mouse in presence of cisplatin by […]; format: functional, organism-based
A2780 [24] = assay: Anticancer activity against human A2780 cells xenografted in nude C57B6 mouse orthotopic model of ovarian cancer assessed as tumor growth inhibition administered ip 5 days a week for 4 weeks; format: functional; how it was run: as §2
serum albumin = serum albumin (Homo sapiens, UniProt P02768); assay: Binding affinity to human serum albumin assessed as half life by HPLC analysis; format: ADME
Sequence of serum albumin (P02768 whole entry): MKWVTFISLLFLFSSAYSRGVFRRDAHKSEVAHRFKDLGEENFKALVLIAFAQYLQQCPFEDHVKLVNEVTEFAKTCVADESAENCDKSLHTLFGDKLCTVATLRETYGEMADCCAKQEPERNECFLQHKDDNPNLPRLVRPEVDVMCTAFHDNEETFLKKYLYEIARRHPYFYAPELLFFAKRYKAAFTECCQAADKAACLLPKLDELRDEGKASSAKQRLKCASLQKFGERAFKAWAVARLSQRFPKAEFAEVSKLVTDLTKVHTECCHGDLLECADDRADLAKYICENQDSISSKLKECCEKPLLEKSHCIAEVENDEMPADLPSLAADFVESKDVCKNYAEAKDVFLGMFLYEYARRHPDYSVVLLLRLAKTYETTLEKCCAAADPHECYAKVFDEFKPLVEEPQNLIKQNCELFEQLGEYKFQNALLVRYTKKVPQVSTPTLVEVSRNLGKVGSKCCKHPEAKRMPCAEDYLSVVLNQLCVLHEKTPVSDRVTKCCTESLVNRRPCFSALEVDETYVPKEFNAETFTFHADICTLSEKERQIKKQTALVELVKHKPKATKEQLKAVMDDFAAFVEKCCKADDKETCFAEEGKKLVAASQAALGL

HeLa [25] = assay: Anticlonogenic activity against human HeLa cells assessed as inhibition of colony formation after 2 to 7 days by crystal violet staining; format: functional, cell-based
How it was run: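 HeLa cells seeded at 500-1000 per well, grown 24 h, drug-treated 48 h at 37°C (DMSO control), then fresh medium for 7 days; methanol fixed 15 min, 0.1% crystal violet 30 min at room temperature, colonies over 50 cells counted.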

[26] = Inhibition of TNFalpha-induced IKKbeta-mediated NF-kappaB activity in human A549 cells after 2 hrs followed by TNFalpha addition for 3 hrs by ONE-Glo Luciferase reporter based luminescence assay; format: cell-based
How it was run: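 A549 NF-κB luciferase cells (hygromycin B-maintained), 50,000 per well overnight; compound 2 h, then 20 ng/mL TNFα 3 h; alamarBlue 3 h as seeding/viability control; ONE-Glo added, 10 min room temperature, luminescence at 1000 ms.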

A549 [27] = assay: Inhibition of TNFalpha-induced IKKbeta-mediated NF-kappaB activity in human A549 cells at 10 uM after 2 hrs followed by TNFalpha addition for 7 hrs by ONE-Glo Luciferase reporter based luminescence assay; format: cell-based
How it was run: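 A549 luciferase cells grown 5 passages without TNFα then 2 passages with or without 5 ng/mL TNFα; 50,000 per well overnight; 10 µM compound 2 h; then 20 ng/mL TNFα 7 h; PrestoBlue 10 min (560ex/590em) viability; ONE-Glo 10 min, luminescence 1000 ms.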

Mus musculus [28] = assay: Downregulation of Mcl-1 in human A2780 cells xenografted in nude C57B6 mouse by immunohistochemistry method; format: functional, organism-based; how it was run: as §3
MDA-MB-231 [29] = assay: Cytotoxicity against human MDA-MB-231 cells assessed as cell growth inhibition at 0.039 to 40 uM by presto blue dye based plate reader method; format: functional; conditions: TDE = time-dependent effect
A549 [30] = assay: Inhibition of TNFalpha-induced IKKbeta-mediated NF-kappaB activity in human A549 cells at 10 uM after 2 hrs followed by TNFalpha addition for 3 hrs by ONE-Glo Luciferase reporter based luminescence assay; format: cell-based
A2780 [31] = assay: Anticancer activity against human A2780 cells xenografted in nude C57B6 mouse orthotopic model of ovarian cancer assessed as tumor growth inhibition at 2.5 mg/kg administered ip 5 days a week for 4 weeks in presence of 2 mg/kg of cisplatin; format: functional; how it was run: as §2
[32] = molecular target: T1, Inhibitor of nuclear factor kappa-B kinase subunit beta (Homo sapiens); assay: Inhibition of IKKbeta in human MDA-MB-231 cells assessed as reduction in IkappaBalpha phosphorylation by Western blot analysis; format: cell-based
How it was run: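 MDA-MB-231 cytoplasmic fractions: swelling 30 min on ice in HEPES/KCl/EDTA/DTT buffer with inhibitors, 1.25% NP-40, centrifuged; lysates on 4-20% gels, PVDF, anti-phospho-IκBα and anti-IκBα, tubulin or GAPDH loading control, ECL detection.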

Mus musculus [33] = assay: Toxicity in nude C57B6 mouse orthotopic model of ovarian cancer xenografted with human A2780 cells assessed overt toxicity at 1 to 5 mg/kg administered ip 5 days a week for 4 weeks; format: organism-based; conditions: in vivo

In the case of `C=C1CC2(OC1=O)C(=O)Nc1c(C)ccc(C)c12` (configuration not stated), the IC50 [1] is reported as 0.9 µM, the “Ratio IC50” value (SW480 [2]) is reported as 2 and the “Ratio EC50” value (A2780 [3]) is reported as 20. The “Ratio IC50” value (HeLa [4]) was 2, the IC50 (HeLa [5]) was 3.2 µM and the EC50 (A2780 [6]) was 1 µM. The “Ratio IC50” value (MIA PaCa-2 [7]) was 2, the “Ratio EC50” value (A2780 [8]) was 13 and the IC50 (SW480 [9]) was 1.2 µM. For the same compound, the “Ratio IC50” value (MIA PaCa-2 [10]) was 5, the “Ratio IC50” value (SW480 [11]) was 5 and the “Ratio IC50” value (HeLa [12]) was 5.

In the case of `C=C1CC2(OC1=O)C(=O)Nc1ccccc12` (configuration not stated), the inhibition [13] is reported as “Active”, the “growth inhibition (GI)” value (MDA-MB-231 [14]) is reported as “Dose-dependent effect” and the inhibition in vivo at 2.5 mg/kg (A2780 [15]) is reported as 21%. The Activity (Mus musculus [16]) was “Active”, the Activity (Mus musculus [17]) was “Active” and the Activity (SK-OV-3 [18]) was “Active”. The Activity (HeLa [19]) was “Active”, the Activity (SK-OV-3 [20]) was “Active” and the CI (A2780 [21]) was under 1. For the same compound, the inhibition in vivo at 5 mg/kg (A2780 [22]) was 40%, the EC50 (A2780 [6]) was 2.3 µM and the “Ratio EC50” value (A2780 [8]) was 4. For the same compound, the Activity (Mus musculus [23]) was “Active”, the TGI (A2780 [24]) was 10% and the inhibition (A2780 [24]) was “Dose-dependent effect”. The half-life (serum albumin) was 4.83 h, the inhibition (HeLa [25]) was “Dose-dependent effect” and the IC50 [26] was 4 µM. For the same compound, the inhibition (A549 [27]) was 75%, the Activity (Mus musculus [28]) was “Active” and the “growth inhibition (GI)” value (MDA-MB-231 [29]) was “tde”. The inhibition (A549 [30]) was over 70%, the TGI (A2780 [31]) was 65% and the inhibition [32] was “Active”. For the same compound, the Activity (Mus musculus [33]) was “Non-toxic”.
